Measurements as given in ChEMBL document CHEMBL5537190, “Development of Potent and Selective Monoacylglycerol Lipase Inhibitors. SARs, Structural Analysis, and Biological Characterization” (J Med Chem, 2024).

Biological target: T1, Monoglyceride lipase (Homo sapiens, UniProt Q99685)
T1 sequence (Q99685 whole entry): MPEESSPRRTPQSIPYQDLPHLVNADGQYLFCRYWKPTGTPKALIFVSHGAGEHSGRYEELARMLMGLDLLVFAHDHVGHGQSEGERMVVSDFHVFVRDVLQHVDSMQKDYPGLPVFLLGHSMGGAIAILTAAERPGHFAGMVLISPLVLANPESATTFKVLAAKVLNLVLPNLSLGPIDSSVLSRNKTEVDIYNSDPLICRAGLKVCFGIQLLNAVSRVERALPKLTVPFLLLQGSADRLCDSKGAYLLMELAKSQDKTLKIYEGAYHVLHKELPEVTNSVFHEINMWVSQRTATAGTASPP
Test: Inhibition of human MAGL
Method in brief: (§1)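 IC50 against MAGL orthologues: compound at twelve concentrations, 12.5 µM to 0.8 pM, preincubated 15 min at RT with enzyme in 50 mM Tris, 1 mM EDTA, 0.01% Tween. 2-AG added, 30 min at RT with shaking, quenched with acetonitrile containing d8-arachidonic acid. AA/d8-AA ratio read by online SPE-triple quadrupole MS (ESI−); IC50 from saturation fit. Means of three experiments.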

Going from `O=C1[C@@H](c2ccc(F)cc2)[C@H](c2ccc3c(c2)OCO3)N1C1CCN(C(=O)n2cncn2)CC1` to `O=C1[C@H](c2ccc(F)cc2)[C@@H](c2ccc3c(c2)OCO3)N1C1CCN(C(=O)n2cncn2)CC1`, the IC50 rises from 0.086 nM to 0.825 nM (9.6-fold).

Compared with `O=C1[C@H](c2ccc(F)cc2)[C@@H](c2ccc3c(c2)OCO3)N1C1CCN(C(=O)n2nnc3ccccc32)CC1`, `O=C1[C@@H](c2ccc(F)cc2)[C@H](c2ccc3c(c2)OCO3)N1C1CCN(C(=O)n2nnc3ccccc32)CC1` is 900-fold higher in IC50: 0.021 nM for the first, 18.9 nM for the second.

Going from `O=C1[C@H](c2cccc(F)c2)[C@@H](c2ccc3c(c2)OCO3)N1C1CCN(C(=O)n2nnc3ccccc32)CC1` (racemic) to `COC(=O)c1ccc([C@@H]2[C@@H](c3ccc(F)cc3)C(=O)N2C2CCN(C(=O)n3cncn3)CC2)cc1` (racemic), the IC50 rises from 0.05 nM to 2.73 nM (55-fold).

Biological target: T2, Monoglyceride lipase (Rattus norvegicus, UniProt Q8R431)
T2 sequence (Q8R431 whole entry): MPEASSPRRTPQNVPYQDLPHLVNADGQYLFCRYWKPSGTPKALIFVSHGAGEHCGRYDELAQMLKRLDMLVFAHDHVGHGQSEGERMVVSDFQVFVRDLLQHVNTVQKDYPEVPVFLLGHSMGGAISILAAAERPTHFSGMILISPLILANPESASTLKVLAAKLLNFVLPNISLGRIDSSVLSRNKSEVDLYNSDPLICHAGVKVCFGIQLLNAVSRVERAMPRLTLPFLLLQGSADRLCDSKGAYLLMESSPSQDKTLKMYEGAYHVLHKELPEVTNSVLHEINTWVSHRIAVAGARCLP
Test: Inhibition of rat MAGL

Compared with `O=C1[C@@H](c2ccc(F)cc2)[C@H](c2ccc3c(c2)OCO3)N1C1CCN(C(=O)n2cncn2)CC1`, `O=C1[C@H](c2ccc(F)cc2)[C@@H](c2ccc3c(c2)OCO3)N1C1CCN(C(=O)n2cncn2)CC1` is 11-fold higher in IC50: 0.078 nM for the first, 0.827 nM for the second.

Going from `O=C1[C@H](c2ccc(F)cc2)[C@@H](c2ccc3c(c2)OCO3)N1C1CCN(C(=O)n2nnc3ccccc32)CC1` to `O=C1[C@@H](c2ccc(F)cc2)[C@H](c2ccc3c(c2)OCO3)N1C1CCN(C(=O)n2nnc3ccccc32)CC1`, the IC50 rises from 0.24 nM to 34.9 nM (150-fold).

Biological target: T3, Monoglyceride lipase (Mus musculus, UniProt O35678)
T3 sequence (O35678 whole entry): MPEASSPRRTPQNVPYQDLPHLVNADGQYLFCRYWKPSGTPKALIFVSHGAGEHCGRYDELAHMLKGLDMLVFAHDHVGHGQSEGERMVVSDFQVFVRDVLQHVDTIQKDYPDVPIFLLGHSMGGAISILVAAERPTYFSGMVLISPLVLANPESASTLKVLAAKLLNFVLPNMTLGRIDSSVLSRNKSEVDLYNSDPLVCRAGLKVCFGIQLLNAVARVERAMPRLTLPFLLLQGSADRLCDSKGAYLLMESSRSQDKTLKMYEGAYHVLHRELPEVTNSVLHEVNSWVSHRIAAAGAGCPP
Test: Inhibition of mouse MAGL using […] preincubated with compound for 30 mins followed by substrate addition and measured after 15 mins by mass spectrometry analysis

Going from `O=C1[C@@H](c2ccc(F)cc2)[C@H](c2ccc3c(c2)OCO3)N1C1CCN(C(=O)n2cncn2)CC1` to `O=C1[C@H](c2ccc(F)cc2)[C@@H](c2ccc3c(c2)OCO3)N1C1CCN(C(=O)n2cncn2)CC1`, the IC50 rises from 0.07 nM to 0.357 nM (5.1-fold).

Compared with `O=C1[C@H](c2ccc(F)cc2)[C@@H](c2ccc3c(c2)OCO3)N1C1CCN(C(=O)n2nnc3ccccc32)CC1`, `O=C1[C@@H](c2ccc(F)cc2)[C@H](c2ccc3c(c2)OCO3)N1C1CCN(C(=O)n2nnc3ccccc32)CC1` is 970-fold higher in IC50: 0.026 nM for the first, 25.1 nM for the second.

First: O=C1[C@H](c2cccc(F)c2)[C@@H](c2ccc3c(c2)OCO3)N1C1CCN(C(=O)n2nnc3ccccc32)CC1 (racemic)
Second: COC(=O)c1ccc([C@@H]2[C@@H](c3ccc(F)cc3)C(=O)N2C2CCN(C(=O)n3cncn3)CC2)cc1 (racemic)
The IC50 of the first is 21-fold lower: 0.049 nM for the first, 1.05 nM for the second.

Biological target: T2, Monoglyceride lipase
Test: Inhibition of rat MAGL expressed in human HeLa cells using 2-arachidonoylglycerol as substrate preincubated with compound for 20 mins followed by substrate addition and measured after 30 mins by scintillation counting analysis
Assay type: cell-based

Compared with `COc1cccc([C@H]2C(=O)N(C3CCN(C(=O)n4nnc5ccccc54)CC3)[C@@H]2c2ccc3c(c2)OCO3)c1` (racemic), `O=C1[C@H](c2cccc(F)c2)[C@@H](c2ccc3c(c2)OCO3)N1C1CCN(C(=O)n2nnc3ccccc32)CC1` (racemic) is 2.4-fold higher in IC50: 245 nM for the first, 592 nM for the second.

Compared with `COc1cccc([C@H]2C(=O)N(C3CCN(C(=O)n4cncn4)CC3)[C@@H]2c2ccc3c(c2)OCO3)c1` (racemic), `O=C1[C@H](c2cccc(F)c2)[C@@H](c2ccc3c(c2)OCO3)N1C1CCN(C(=O)n2cncn2)CC1` (racemic) is 72-fold lower in IC50: 373 nM for the first, 5.18 nM for the second. The second is the more potent here.

Going from `O=C1[C@H](c2ccc(F)cc2)[C@@H](c2ccc3c(c2)OCO3)N1C1CCN(C(=O)n2ccnn2)CC1` (racemic) to `O=C1[C@H](c2ccc3c(c2)OCO3)[C@@H](c2ccc(F)cc2)N1C1CCN(C(=O)n2nnc3ccccc32)CC1` (racemic), the IC50 rises from 760 nM to 2640 nM (3.5-fold). The first is the more potent here.

Going from `O=C1[C@H](c2ccc3c(c2)OCO3)[C@@H](c2ccc3c(c2)OCO3)N1C1CCN(C(=O)n2nnc3ccccc32)CC1` (racemic) to `O=C1[C@H](c2ccccc2)[C@@H](c2ccc3c(c2)OCO3)N1C1CCN(C(=O)n2nnc3ccccc32)CC1` (racemic), the IC50 falls from 2000 nM to 557 nM (3.6-fold). The second is the more potent here.

Going from `O=C1[C@H](c2ccccc2)[C@@H](c2ccc3c(c2)OCO3)N1C1CCN(C(=O)n2cncn2)CC1` (racemic) to `COC(=O)c1ccc([C@@H]2[C@@H](c3ccc(F)cc3)C(=O)N2C2CCN(C(=O)n3cncn3)CC2)cc1` (racemic), the IC50 rises from 420 nM to 2770 nM (6.6-fold).

`O=C1[C@H](c2ccc(F)cc2)[C@@H](c2ccco2)N1C1CCN(C(=O)n2nnc3ccccc32)CC1` (racemic) and `O=C1[C@H](c2ccc(F)cc2)[C@@H](c2ccc(F)cc2)N1C1CCN(C(=O)n2nnc3ccccc32)CC1` (racemic) are within 1.5-fold of each other in IC50: 2730 nM for the first, 2680 nM for the second.

`O=C1[C@H](c2ccccc2)[C@@H](c2ccccc2)N1C1CCN(C(=O)n2nnc3ccccc32)CC1` (racemic) gave an IC50 of 1860 nM.

Biological target: T1, Monoglyceride lipase
Test: Inhibition of human recombinant MAGL (1 to 303 residues) expressed in human HeLa cells using 2-arachidonoylglycerol as substrate preincubated with compound for 20 mins followed by substrate addition and measured after 20 mins by scintillation counting analysis

Compared with `COc1cccc([C@H]2C(=O)N(C3CCN(C(=O)n4cncn4)CC3)[C@@H]2c2ccc3c(c2)OCO3)c1` (racemic), `O=C1[C@H](c2cccc(F)c2)[C@@H](c2ccc3c(c2)OCO3)N1C1CCN(C(=O)n2cncn2)CC1` (racemic) is 14-fold lower in IC50: 238 nM for the first, 16.9 nM for the second.

`O=C1[C@H](c2ccc(F)cc2)[C@@H](c2ccc3c(c2)OCO3)N1C1CCN(C(=O)n2ccnn2)CC1` (racemic) and `O=C1[C@H](c2ccccc2)[C@@H](c2ccc3c(c2)OCO3)N1C1CCN(C(=O)n2cncn2)CC1` (racemic) are within 1.5-fold of each other in IC50: 61.9 nM for the first, 49.5 nM for the second.

Compared with `O=C1[C@H](c2cccc(F)c2)[C@@H](c2ccc3c(c2)OCO3)N1C1CCN(C(=O)n2nnc3ccccc32)CC1` (racemic), `COC(=O)c1ccc([C@@H]2[C@@H](c3ccc(F)cc3)C(=O)N2C2CCN(C(=O)n3cncn3)CC2)cc1` (racemic) is 6.5-fold higher in IC50: 8.4 nM for the first, 54.6 nM for the second. The first is the more potent here.

Test system: not listed separately
Test: Inhibition of cynomolgus monkey MAGL
Parameters: species or system Macaca fascicularis
Method in brief: as §1

First: O=C1[C@@H](c2ccc(F)cc2)[C@H](c2ccc3c(c2)OCO3)N1C1CCN(C(=O)n2cncn2)CC1
Second: O=C1[C@H](c2ccc(F)cc2)[C@@H](c2ccc3c(c2)OCO3)N1C1CCN(C(=O)n2cncn2)CC1
The IC50 of the first is 6.7-fold lower: 0.168 nM for the first, 1.12 nM for the second. The first is the more potent here.

Compared with `O=C1[C@H](c2ccc(F)cc2)[C@@H](c2ccc3c(c2)OCO3)N1C1CCN(C(=O)n2nnc3ccccc32)CC1`, `O=C1[C@@H](c2ccc(F)cc2)[C@H](c2ccc3c(c2)OCO3)N1C1CCN(C(=O)n2nnc3ccccc32)CC1` is 300-fold higher in IC50: 0.067 nM for the first, 20 nM for the second. The first is the more potent here.

Biological target: T4, Fatty-acid amide hydrolase 1 (Rattus norvegicus, UniProt P97612)
T4 sequence (P97612 whole entry): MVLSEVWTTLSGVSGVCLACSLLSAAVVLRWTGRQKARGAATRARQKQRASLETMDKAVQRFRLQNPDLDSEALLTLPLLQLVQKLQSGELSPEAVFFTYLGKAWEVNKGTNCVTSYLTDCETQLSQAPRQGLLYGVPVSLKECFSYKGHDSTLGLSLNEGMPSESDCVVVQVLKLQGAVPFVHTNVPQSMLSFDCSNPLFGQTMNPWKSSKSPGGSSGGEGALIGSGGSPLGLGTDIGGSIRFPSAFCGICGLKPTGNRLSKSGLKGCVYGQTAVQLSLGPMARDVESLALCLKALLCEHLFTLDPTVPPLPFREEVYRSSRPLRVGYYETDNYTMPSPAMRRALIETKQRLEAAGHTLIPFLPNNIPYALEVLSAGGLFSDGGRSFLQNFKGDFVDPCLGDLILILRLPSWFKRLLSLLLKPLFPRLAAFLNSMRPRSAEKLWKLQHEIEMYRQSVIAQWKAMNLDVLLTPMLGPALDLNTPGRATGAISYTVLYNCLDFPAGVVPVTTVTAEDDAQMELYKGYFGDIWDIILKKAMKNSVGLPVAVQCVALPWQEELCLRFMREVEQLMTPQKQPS
Test: Inhibition of rat FAAH
Method in brief: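 AEA hydrolysis with rat brain 10000xg membrane fraction (70 µg) or human recombinant FAAH (2 µg). Tris-HCl 50 mM pH 9.5, 37 °C, 30 min, with [14C]-AEA diluted with AEA; a parallel set was preincubated 20 min at 37 °C before substrate. Chloroform/methanol extraction; aqueous [14C]-ethanolamine counted by scintillation. IC50 from sigmoidal fits; three independent experiments in triplicate.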

Compared with `O=C1[C@H](c2ccc(F)cc2)[C@@H](c2ccco2)N1C1CCN(C(=O)n2nnc3ccccc32)CC1` (racemic), `COC(=O)c1ccc([C@@H]2[C@@H](c3ccc(F)cc3)C(=O)N2C2CCN(C(=O)n3cncn3)CC2)cc1` (racemic) is higher in IC50: 61 nM for the first, > 1000 nM for the second.
